inhibition, GI50 and IC50 data for three molecules are collected here from ChEMBL document CHEMBL4706565, “Anti-glioma effects of 2-aminothiophene-3-carboxamide derivatives, ANO1 channel blockers” (Eur J Med Chem, 2020).

Series [1] concerns U-251. In words: Inhibition of anchorage-independent colony formation in human U251 cells at 10 uM incubated for 14 days by crystal violet staining based soft agar colony formation assay. The format is functional, cell-based. The following applies: time 14.0 day. Summed up: (§1)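 Soft agar assay: 2.0×10^3 U251 cells in complete medium with 0.3% agar over a 0.6% bottom agar layer. Treated with compounds at 1-100 μM for 14 days, 37 °C, 5% CO2. Colonies stained with crystal violet for 24 h, whole wells photographed and colonies counted against DMSO control; n = 3.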

Series [2] concerns U-251. In words: Inhibition of cell migration in human U251 cells at 10 uM incubated for 18 hrs by wound healing assay. The format is functional. Summed up: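 U251 monolayer, 2.0×10^5 cells/well, plated overnight, then scratched and washed with PBS. Wound area imaged before and after incubation; migration ratio taken from migrated area. One-way ANOVA.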
In series [3] the test system is U138-MG. The series can be described thus: Antiproliferative activity against human U138 cells overexpressing ANO1 assessed as reduction in cell viability measured after 72 hrs by Celltiter-glo assay. The format is functional. Summed up: (§2)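 5.0×10^3 cells/well seeded, overnight, then compounds added as 1:4 serial dilutions in DMSO; viability read after 72 h with CellTiter-Glo luminescence. GI50 from fitted dose-response curves; triplicate wells, SD from three independent experiments. DMEM for U251 and U138, MEM for U87MG, both with 10% FBS and pen/strep, 37 °C, 5% CO2.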
A general note: ATP-based viability assays read luminescence as a measure of living cells.

Series [4] in a line: Antiproliferative activity against mouse primary astrocytes assessed as reduction in cell viability at 100 uM measured after 72 hrs by Celltiter-Glo luminescent assay. It counts as cell-based, Astrocyte. The gist of the method: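 Primary astrocytes isolated from adult mouse brain by a previously reported method. 5.0×10^3 cells/well, compound as 1:4 serial DMSO dilutions, CellTiter-Glo viability at 72 h.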

The target of series [5] is T1, Anoctamin-1 (Mus musculus, UniProt Q8BHY3).
T1 sequence (Q8BHY3 whole entry): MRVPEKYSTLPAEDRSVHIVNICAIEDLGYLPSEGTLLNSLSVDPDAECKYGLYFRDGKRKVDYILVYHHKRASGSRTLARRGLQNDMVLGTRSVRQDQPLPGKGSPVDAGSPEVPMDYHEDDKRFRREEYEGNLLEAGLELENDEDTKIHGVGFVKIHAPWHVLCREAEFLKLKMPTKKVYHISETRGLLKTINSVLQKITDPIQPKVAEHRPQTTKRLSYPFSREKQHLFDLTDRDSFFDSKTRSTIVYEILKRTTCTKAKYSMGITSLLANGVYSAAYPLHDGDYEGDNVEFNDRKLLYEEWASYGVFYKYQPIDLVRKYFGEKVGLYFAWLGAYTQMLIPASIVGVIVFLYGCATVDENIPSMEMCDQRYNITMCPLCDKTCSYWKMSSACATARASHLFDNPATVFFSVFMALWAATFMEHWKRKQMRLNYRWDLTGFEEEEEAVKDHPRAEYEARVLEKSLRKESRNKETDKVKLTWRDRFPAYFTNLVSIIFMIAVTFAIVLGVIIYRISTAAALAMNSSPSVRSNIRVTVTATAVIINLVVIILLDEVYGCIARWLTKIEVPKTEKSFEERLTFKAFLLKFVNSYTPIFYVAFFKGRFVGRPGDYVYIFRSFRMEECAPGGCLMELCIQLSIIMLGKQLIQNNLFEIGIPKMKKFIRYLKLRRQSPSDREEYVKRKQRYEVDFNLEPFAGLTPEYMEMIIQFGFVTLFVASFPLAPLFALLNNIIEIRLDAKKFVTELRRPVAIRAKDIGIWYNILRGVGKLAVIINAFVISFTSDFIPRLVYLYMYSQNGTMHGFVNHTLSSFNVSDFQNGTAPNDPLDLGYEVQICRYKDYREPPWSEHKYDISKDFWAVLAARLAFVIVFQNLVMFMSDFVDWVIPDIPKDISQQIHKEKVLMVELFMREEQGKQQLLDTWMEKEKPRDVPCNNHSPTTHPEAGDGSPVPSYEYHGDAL
In words: Inhibition of GFP-fused mouse ANO1 channel expressed in HEK293A cells assessed as inhibition of ATP-induced channel current amplitude at membrane potential of +80 mV by patch clamp electrophysiology assay. The format is cell-based, HEK293-A. The gist of the method:
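Whole-cell recording at room temperature in HEK293A cells transfected with GFP-mANO1, GFP-mANO2 or GFP-mTTYH1. 1 s ramps from +80 to -80 mV, holding potential -10 mV. For ANO1/ANO2: pipette CsCl 146 mM with Ca-EGTA-NMDG, pH 7.3; bath NaCl-based, pH 7.3. For TTYH1: Tris-aspartate pipette (pH 7.2) and Tris-HCl bath (pH 7.4), with […] and BaCl2 added to block K+ channels, and hypotonic (220 mOsm/kg) bath. Washout recordings assessed reversibility.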

The test system of series [6] is U-251. The series can be described thus: Inhibition of anchorage-independent colony formation in human U251 cells at 30 uM incubated for 14 days by crystal violet staining based soft agar colony formation assay. It counts as functional, cell-based. The following applies: time 14.0 day. Summed up:
as §1

Series [7] relates to U-251. The series can be described thus: Inhibition of anchorage-independent colony formation in human U251 cells at 100 uM incubated for 14 days by crystal violet staining based soft agar colony formation assay. It counts as functional. Summed up:
as §1

The subject of series [8] is U-251. The series can be described thus: Inhibition of cell invasion in human U251 cells at 10 uM incubated for 48 hrs by Boyden chamber method. The format is functional. Summed up: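 Boyden chamber invasion: U251 cells serum-starved 24 h, then 2.5×10^5 cells seeded in 8-μm ECMatrix-coated transwells. Treated with compound at 1 or 10 μM for 48 h at 37 °C. Invasion ratio from relative fluorescence.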

For series [9], the system named is U-251. The series can be described thus: Antiproliferative activity against human U251 cells overexpressing ANO1 assessed as reduction in cell viability measured after 72 hrs by Celltiter-glo assay. The format is functional. Summed up:
as §2

Series [10] concerns U-251. The series can be described thus: Inhibition of colony formation in human U251 cells at 10 uM incubated for 14 days by crystal violet dye based assay. The format is functional. The gist of the method: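 Colonies stained 24 h with crystal violet in methanol/formaldehyde/PBS, washed, extracted with 10% acetic acid and read at A570 nm. Compared against DMSO control.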

The next series deals with U-87 MG. In words: Antiproliferative activity against human U87MG cells overexpressing ANO1 assessed as reduction in cell viability at 100 uM measured after 72 hrs by Celltiter-glo assay. The format is functional, U-87MG ATCC. The gist of the method:
as §2

For series [11], the system named is U138-MG. In words: Antiproliferative activity against human U138 cells overexpressing ANO1 assessed as reduction in cell viability at 100 uM measured after 72 hrs by Celltiter-glo assay. The format is functional. Summed up:
as §2

The target in series [12] is T2, Anoctamin-1 (Homo sapiens, UniProt Q5XXA6).
T2 sequence (Q5XXA6 whole entry): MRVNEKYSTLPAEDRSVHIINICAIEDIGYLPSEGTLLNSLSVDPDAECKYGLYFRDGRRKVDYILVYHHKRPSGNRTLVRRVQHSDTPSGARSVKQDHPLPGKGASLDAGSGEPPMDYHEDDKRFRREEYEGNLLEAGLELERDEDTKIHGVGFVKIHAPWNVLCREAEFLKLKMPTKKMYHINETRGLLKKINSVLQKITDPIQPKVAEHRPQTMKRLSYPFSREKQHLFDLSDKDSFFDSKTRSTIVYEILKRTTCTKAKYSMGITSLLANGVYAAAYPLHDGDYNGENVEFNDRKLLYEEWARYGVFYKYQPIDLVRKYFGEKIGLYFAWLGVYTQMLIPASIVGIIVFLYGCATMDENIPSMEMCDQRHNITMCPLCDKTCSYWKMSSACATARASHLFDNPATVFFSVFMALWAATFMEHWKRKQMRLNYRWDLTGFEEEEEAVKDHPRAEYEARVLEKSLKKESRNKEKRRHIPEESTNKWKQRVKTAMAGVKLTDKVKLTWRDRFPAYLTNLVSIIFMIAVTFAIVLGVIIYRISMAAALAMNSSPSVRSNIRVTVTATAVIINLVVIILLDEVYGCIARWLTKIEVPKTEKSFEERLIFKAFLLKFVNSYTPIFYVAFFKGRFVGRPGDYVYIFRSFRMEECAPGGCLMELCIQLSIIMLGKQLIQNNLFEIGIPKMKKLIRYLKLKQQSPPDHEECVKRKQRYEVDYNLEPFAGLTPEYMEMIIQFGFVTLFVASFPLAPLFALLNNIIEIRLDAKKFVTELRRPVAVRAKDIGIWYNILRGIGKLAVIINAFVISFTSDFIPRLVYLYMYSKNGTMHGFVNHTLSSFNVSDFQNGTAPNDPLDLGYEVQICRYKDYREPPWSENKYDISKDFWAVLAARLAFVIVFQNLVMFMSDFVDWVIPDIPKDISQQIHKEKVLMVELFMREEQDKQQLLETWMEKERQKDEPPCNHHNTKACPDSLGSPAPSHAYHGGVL
The series can be described thus: Inhibition of human ANO1 expressed in FRT cells assessed as inhibition of ATP-induced channel current treated 20 mins prior to ATP challenge and measured by pacth-clamp technique. The format is cell-based.

Series [13] deals with T2, Anoctamin-1. The series can be described thus: Inhibition of human ANO1 channel expressed in HEK293 cells incubated for 10 mins by FLIPR assay. It counts as cell-based. The gist of the method: (§3)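 HEK293 cells expressing human ANO1, 50,000 cells/well, plated overnight. Loaded with FLIPR Red membrane-potential dye in HEPES-buffered saline (pH 7.4) for 40-60 min at room temperature. Compound added for 10 min at room temperature, final DMSO 0.5%.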

Series [14] concerns the target T3, Anoctamin-1 (Homo sapiens) (UniProt Q5XXA6).
T3 sequence (whole entry): T2 sequence (Q5XXA6 whole entry)
In words: Inhibition of human ANO1 channel expressed in HEK293 cells at 10 uM incubated for 10 mins by FLIPR assay relative to control. It counts as cell-based. The gist of the method:
as §3

Series [15] concerns U-251. The series can be described thus: Antiproliferative activity against human U251 cells overexpressing ANO1 assessed as reduction in cell viability at 100 uM measured after 72 hrs by Celltiter-glo assay. The format is functional. Summed up:
as §2

The source made the active and inactive calls. The rule behind the calls is not given here. Where only a bound is given, the exact number is not on record here.

A word on the inhibition: it is the change of the read-out against control, counted positive when it falls. As a reminder, the GI50 is the concentration that inhibits growth by half. One may read the IC50 as the concentration at which inhibition is half-maximal.

Turning to `CC(C)(C)C1CCc2c(sc(NC(=O)c3ccco3)c2C(=O)O)C1` (stereo unspecified), the inhibition entry with U-251 [1] and in the series with U-251 [6] was “inactive” in each case. Further, the inhibition at 10 µM with U-251 [2] turned out to be 34.8%; in the series on U-251 [8], 28.3%; in the series with U-251 [10] (U-251, 336 h, time 14 day) it was 72.7%. The GI50 with U138-MG [3] amounted to 89.4 µM; in the series with U-251 [9], 41.9 µM. Also, in [4], the inhibition at 72 h, 100 µM is below 50%. Also, the IC50 on Anoctamin-1 [5] was 1.53 µM. For the same molecule, the inhibition at 100 µM was 72.7% with U-251 [7] (U-251, 336 h, time 14 day) and below 50% with U-87 MG.

In the case of `CCc1c(C)nc(SCC(=O)Nc2ncc(-c3ccc(OC)cc3)s2)nc1O`, the inhibition at 100 µM in the series on U138-MG [11] and in the series on U-87 MG was below 50% throughout. Also, the inhibition entry in the series on U-251 [1], with U-251 [7] (time 14.0 day) and in the series on U-251 [10] (time 14.0 day) was “inactive” each time. Also, the IC50 at Anoctamin-1 [12] came out at 1.1 µM; on Anoctamin-1 [13], 2.6 µM; at Anoctamin-1 [5] it was 2.74 µM. Besides, the inhibition at 10 µM with U-251 [2] was determined as 26.5%; in the series on U-251 [8], 19.2%. Besides, the inhibition at 72 h, 100 µM in [4] was below 50%. For the same molecule, the GI50 in the series with U-251 [9] was 79.3 µM. The inhibition in series [14] worked out at 63.9%.

Take `CC(C)(C)C(=O)Nc1sc2c(c1C(N)=O)CCCCC2`: the inhibition at 100 µM with U138-MG [11], in the series with U-251 [15] and in the series on U-87 MG was below 50% throughout. The IC50 against Anoctamin-1 [13] was determined as 4.79 µM; at Anoctamin-1 [5], 4.07 µM. In series [4], the inhibition at 72 h, 100 µM was below 50%. In series [14], this molecule had an inhibition of 67.9%.
